We go through 37 compounds from ChEMBL document CHEMBL1759987, “2-Acylamino-5-chlorobenzophenones with enhanced selectivity towards malaria parasites” (Eur J Med Chem, 2011).

Data set [1] is described as follows: Selectivity index, CC50 for HeLa cells to IC50 for Plasmodium falciparum. It is filed as functional.
A further data set deals with Plasmodium falciparum. The data set can be described thus: Antiplasmodial activity against multidrug- resistant Plasmodium falciparum Dd2 assessed as inhibition of [3H]hypoxanthine incorporation after 72 hrs. It is filed as functional, organism-based. An outline of the steps: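 Dd2 parasites kept in continuous culture and sorbitol-synchronized, then exposed to a range of concentrations for 72 h. Growth read by [3H]-hypoxanthine incorporation and converted to percent inhibition. IC50 taken from sigmoidal dose-response curves fitted with a Hill function. At least three independent repeats, reported as mean ± SEM.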

Data set [2] is described as follows: Cytotoxicity in human HeLa cells assessed as cell viability after 72 hrs. The format is cell-based. An outline of the steps: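 HeLa cells grown in RPMI 1640 with 10% heat-inactivated FBS and gentamicin at 37 °C. About 10,000 cells seeded per well, preincubated 48 h without compound. DMSO stocks (10 mg/ml) diluted 1:200 in medium and added, then 72 h at 37 °C, 5% CO2. Cells fixed with glutaraldehyde, stained with 0.05% methylene blue, eluted with 0.33 M HCl, OD read at 660 nm.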

As for `O=C(c1ccccc1)c1cc(Cl)ccc1NC(=O)C(c1ccccc1)N1CCCCC1` (racemic), in data set [1], the “Ratio CC50/IC50” value turned out to be 6. Further, the IC50 in the data set on Plasmodium falciparum was found to be 10.2 µM. The CC50 at 72 h in data set [2] came to 63 µM.
As to `Cl.NC(Cc1ccccc1)C(=O)Nc1ccc(Cl)cc1C(=O)c1ccccc1` (racemic), the “Ratio CC50/IC50” value in data set [1] is reported as 3. Further, the IC50 in the data set on Plasmodium falciparum was 14.1 µM. For the same compound, the CC50 at 72 h in data set [2] worked out at 38 µM.
As to `CN1CCN(C(=O)N[C@@H](C(=O)Nc2ccc(Cl)cc2C(=O)c2ccccc2)c2ccccc2)CC1`, the “Ratio CC50/IC50” value in data set [1] is recorded as 45. In addition, the IC50 in the data set with Plasmodium falciparum was determined as 1.35 µM. The CC50 at 72 h in data set [2] amounted to 60 µM.
For `O=C(c1ccccc1)c1cc(Cl)ccc1NC(=O)C(c1ccccc1)N1CCOCC1` (racemic) the same measures were 6, 6.72 µM and 39 µM.
Turning to `CN(C)CCN1CCN(C(C(=O)Nc2ccc(Cl)cc2C(=O)c2ccccc2)c2ccccc2)CC1` (racemic), the “Ratio CC50/IC50” value in data set [1] was found to be 15. The IC50 with Plasmodium falciparum was found to be 2.56 µM. Moreover, the CC50 at 72 h in data set [2] came out at 39 µM.
In the case of `O=C(c1ccccc1)c1cc(Cl)ccc1NC(=O)C(c1ccc(-c2ccccc2)cc1)N1CCN(CCO)CC1` (racemic), the “Ratio CC50/IC50” value in data set [1] worked out at 59. In the data set with Plasmodium falciparum, the IC50 was 0.28 µM. For the same compound, the CC50 at 72 h in data set [2] stood at 16 µM.
`O=C(O)CN1CCN(C(C(=O)Nc2ccc(Cl)cc2C(=O)c2ccccc2)c2ccccc2)CC1` (racemic): in data set [1], the “Ratio CC50/IC50” value is listed as 34. Moreover, the half-maximal inhibitory concentration (IC50) with Plasmodium falciparum is above 3 µM. In addition, in data set [2], the CC50 at 72 h is above 102 µM.
On to `O=C(c1ccccc1)c1cc(Cl)ccc1NC(=O)C(c1ccccc1)N1CCN(Cc2ccccc2)CC1` (racemic), for which the “Ratio CC50/IC50” value in data set [1] is given as 6. In addition, in the data set with Plasmodium falciparum, the IC50 was above 20 µM. For the same compound, in data set [2], the 50% cytotoxic concentration (CC50) at 72 h is above 118 µM.
The corresponding values for `O=C(c1ccccc1)c1cc(Cl)ccc1NC(=O)C(c1ccccc1)N1CC[S+]([O-])CC1` (racemic) are 8, 9.02 µM and 71 µM.
The corresponding values for `CN1CCN(C(=O)NC(C(=O)Nc2ccc(Cl)cc2C(=O)c2ccccc2)c2ccccc2)CC1` (single isomer, unassigned) are 17, 4.21 µM and 72 µM.
For `CCOC(=O)N1CCN(C(C(=O)Nc2ccc(Cl)cc2C(=O)c2ccccc2)c2ccccc2)CC1` (racemic) the same measures were 15, 4.26 µM and 64 µM.
In the case of `CC(C)(C)OC(=O)N[C@@H](C(=O)Nc1ccc(Cl)cc1C(=O)c1ccccc1)c1ccccc1`, in data set [1], the “Ratio CC50/IC50” value worked out at 17. In addition, the IC50 in the data set with Plasmodium falciparum amounted to 6.18 µM. Also, the CC50 at 72 h in data set [2] was above 108 µM.
As for `O=C(c1ccccc1)c1cc(Cl)ccc1NC(=O)C(c1ccccc1)N1CCN(c2ccc([N+](=O)[O-])cc2)CC1` (racemic), in data set [1], the “Ratio CC50/IC50” value was 5. The IC50 with Plasmodium falciparum is above 20 µM. Moreover, the CC50 at 72 h in data set [2] was above 90 µM.
As for `COC(=O)CN1CCN(C(C(=O)Nc2ccc(Cl)cc2C(=O)c2ccccc2)c2ccccc2)CC1` (racemic), in data set [1], the “Ratio CC50/IC50” value worked out at 33. Moreover, the IC50 in the data set on Plasmodium falciparum is above 3 µM. Further, in data set [2], the CC50 at 72 h is above 99 µM.
As for `O=C(c1ccccc1)c1cc(Cl)ccc1NC(=O)C(c1ccccc1)N1CCC(CCO)CC1` (racemic), the “Ratio CC50/IC50” value in data set [1] is on record as 1. Further, the IC50 in the data set on Plasmodium falciparum was found to be 15 µM. In data set [2], the CC50 at 72 h was found to be 19 µM.
Consider `Cl.NC(C(=O)Nc1ccc(Cl)cc1C(=O)c1ccccc1)c1ccccc1` (racemic), for which, in data set [1], the “Ratio CC50/IC50” value is 6. In addition, the half-inhibitory concentration (IC50) with Plasmodium falciparum stood at 6.71 µM. The half-maximal cytotoxic concentration (CC50) at 72 h in data set [2] was 37 µM.
With `CC(C)(C)OC(=O)N1CCN(C(C(=O)Nc2ccc(Cl)cc2C(=O)c2ccccc2)c2ccccc2)CC1` (centres undefined), the “Ratio CC50/IC50” value in data set [1] is recorded as 11. For the same compound, the IC50 in the data set with Plasmodium falciparum was 8.21 µM. In addition, the CC50 at 72 h in data set [2] was above 94 µM.
Consider `O=C(c1ccccc1)c1cc(Cl)ccc1NC(=O)C(c1ccc(Br)cc1)N1CCN(CCO)CC1` (racemic), for which the “Ratio CC50/IC50” value in data set [1] came out at 31. In addition, the IC50 with Plasmodium falciparum was 0.56 µM. The CC50 at 72 h in data set [2] was found to be 17 µM.
Turning to `NC(CO)C(=O)Nc1ccc(Cl)cc1C(=O)c1ccccc1` (racemic), the half-maximal inhibitory concentration (IC50) with Plasmodium falciparum is above 20 µM.
In the case of `CC(C)(C)OC(=O)N[C@H](C(=O)Nc1ccc(Cl)cc1C(=O)c1ccccc1)c1ccccc1`, the “Ratio CC50/IC50” value in data set [1] is listed as 13. Also, the 50% inhibitory concentration (IC50) in the data set with Plasmodium falciparum was 8.47 µM. Moreover, the CC50 at 72 h in data set [2] was above 108 µM.
As to `O=C(c1ccccc1)c1cc(Cl)ccc1NC(=O)C(c1cccc2ccccc12)N1CCN(CCO)CC1` (racemic), the “Ratio CC50/IC50” value in data set [1] was 18. In the data set on Plasmodium falciparum, the IC50 came to 0.95 µM. The CC50 at 72 h in data set [2] is 17 µM.
`O=C(c1ccccc1)c1cc(Cl)ccc1NC(=O)C(c1ccccc1)N1CCSCC1` (racemic): in data set [1], the “Ratio CC50/IC50” value came out at 10. Further, in the data set with Plasmodium falciparum, the concentration for half-maximal inhibition (IC50) was 11.5 µM. In data set [2], the CC50 at 72 h is above 111 µM.
As for `CN1CCN(C(C(=O)Nc2ccc(Cl)cc2C(=O)c2ccccc2)c2ccccc2)CC1` (racemic), the “Ratio CC50/IC50” value in data set [1] is recorded as 18. In addition, the IC50 in the data set with Plasmodium falciparum amounted to 3.54 µM. The CC50 at 72 h in data set [2] was found to be 63 µM.
The corresponding values for `CCCN1CCN(C(C(=O)Nc2ccc(Cl)cc2C(=O)c2ccccc2)c2ccccc2)CC1` (racemic) are 6, 6.23 µM and 38 µM.
Take `O=C(c1ccccc1)c1cc(Cl)ccc1NC(=O)C(c1ccc(F)cc1)N1CCN(CCO)CC1` (racemic): the “Ratio CC50/IC50” value in data set [1] came out at 45. Moreover, the concentration for half-maximal inhibition (IC50) in the data set on Plasmodium falciparum came out at 0.84 µM. In data set [2], the cytotoxic concentration (CC50) at 72 h is 38 µM.
As for `O=C(c1ccccc1)c1cc(Cl)ccc1NC(=O)C(c1ccccc1)n1ccnc1` (racemic), the “Ratio CC50/IC50” value in data set [1] is 12. The IC50 with Plasmodium falciparum was found to be 4.51 µM. Further, in data set [2], the CC50 at 72 h was found to be 55 µM.
For `CC(C)NC(=O)CN1CCN(C(C(=O)Nc2ccc(Cl)cc2C(=O)c2ccccc2)c2ccccc2)CC1` (racemic), the “Ratio CC50/IC50” value in data set [1] stood at 41. Besides, in the data set with Plasmodium falciparum, the IC50 was 0.98 µM. The CC50 at 72 h in data set [2] came to 40 µM.
Regarding `O=C1CCN(C(C(=O)Nc2ccc(Cl)cc2C(=O)c2ccccc2)c2ccccc2)CC1` (racemic), the “Ratio CC50/IC50” value in data set [1] is reported as 4. In the data set with Plasmodium falciparum, the 50% inhibitory concentration (IC50) came out at 7.43 µM. In addition, the CC50 at 72 h in data set [2] is 27 µM.
Take `O=CN1CCN(C(C(=O)Nc2ccc(Cl)cc2C(=O)c2ccccc2)c2ccccc2)CC1` (racemic): the “Ratio CC50/IC50” value in data set [1] turned out to be 13. Besides, the IC50 with Plasmodium falciparum amounted to 3.77 µM. The CC50 at 72 h in data set [2] came out at 50 µM.
For `O=C(c1ccccc1)c1cc(Cl)ccc1NC(=O)C(c1ccccc1)N1CCN(c2ccccc2)CC1` (racemic) the same measures were 5, above 20 µM and above 98 µM.
`Cl.N[C@H](C(=O)Nc1ccc(Cl)cc1C(=O)c1ccccc1)c1ccccc1`: the “Ratio CC50/IC50” value in data set [1] was 3. Also, the half-maximal inhibitory concentration (IC50) in the data set with Plasmodium falciparum is above 16 µM. In addition, the CC50 at 72 h in data set [2] stood at 43 µM.
On to `NC(=O)CN1CCN(C(C(=O)Nc2ccc(Cl)cc2C(=O)c2ccccc2)c2ccccc2)CC1` (racemic), for which, in data set [1], the “Ratio CC50/IC50” value came to 22. Further, in the data set on Plasmodium falciparum, the concentration for half-maximal inhibition (IC50) amounted to 3.32 µM. Also, the CC50 at 72 h in data set [2] turned out to be 65 µM.
On to `O=C(c1ccccc1)c1cc(Cl)ccc1NC(=O)C(c1ccc2ccccc2c1)N1CCN(CCO)CC1` (racemic), for which the “Ratio CC50/IC50” value in data set [1] is 94. In addition, the IC50 in the data set with Plasmodium falciparum worked out at 0.18 µM. In data set [2], the half-maximal cytotoxic concentration (CC50) at 72 h was 17 µM.
For the compound `Cl.N[C@@H](C(=O)Nc1ccc(Cl)cc1C(=O)c1ccccc1)c1ccccc1`, the “Ratio CC50/IC50” value in data set [1] is on record as 1. In addition, the IC50 in the data set with Plasmodium falciparum worked out at 9.25 µM. Moreover, the CC50 at 72 h in data set [2] was 12 µM.
Regarding `O=C(c1ccccc1)c1cc(Cl)ccc1NC(=O)C(c1ccc(C(F)(F)F)cc1)N1CCN(CCO)CC1` (racemic), the “Ratio CC50/IC50” value in data set [1] is listed as 28. The IC50 in the data set with Plasmodium falciparum came to 0.6 µM. The CC50 at 72 h in data set [2] was found to be 17 µM.
On to `O=C(c1ccccc1)c1cc(Cl)ccc1NC(=O)C(c1ccccc1)N1CCN(CCO)CC1` (racemic), for which the “Ratio CC50/IC50” value in data set [1] amounted to 150. Besides, in the data set on Plasmodium falciparum, the concentration for half-maximal inhibition (IC50) worked out at 0.33 µM. In addition, in data set [2], the CC50 at 72 h is 49 µM.
`CCN1CCN(C(C(=O)Nc2ccc(Cl)cc2C(=O)c2ccccc2)c2ccccc2)CC1` (racemic): the “Ratio CC50/IC50” value in data set [1] amounted to 21. For the same compound, in the data set with Plasmodium falciparum, the IC50 came out at 3.62 µM. Further, in data set [2], the CC50 at 72 h stood at 76 µM.

In general, IC50 refers to the concentration that inhibits the measured activity by half. One may read the CC50 as the concentration that lowers cell viability or growth by half.
